From ChEMBL document CHEMBL2407075, “Sulphonamido-quinoxalines: search for anticancer agent” (Eur J Med Chem, 2013)

How the values were obtained:
Format in all cases: functional
CCRF-CEM [1] = experiment: Growth inhibition of human CCRF-CEM cells assessed as cell growth at 10^-8 M after 48 hrs by sulforhodamine B assay; details: read-out: Activity
NCI-H522 = experiment: Growth inhibition of human NCI-H522 cells assessed as cell growth at 10^-4 M after 48 hrs by sulforhodamine B assay; details: NCI-H522, 48 h, read-out: Activity
OVCAR-8 [2] = experiment: Growth inhibition of human OVCAR8 cells assessed as cell growth at 10^-5 M after 48 hrs by sulforhodamine B assay; details: OVCAR-8, 48 h, read-out: Activity
HCT-15 = experiment: Growth inhibition of human HCT15 cells assessed as cell growth at 10^-6 M after 48 hrs by sulforhodamine B assay; details: HCT-15, 48 h, read-out: Activity
COLO 205 [3] = experiment: Growth inhibition of human COLO205 cells assessed as cell growth at 10^-7 M after 48 hrs by sulforhodamine B assay; details: COLO 205, 48 h, read-out: Activity
Method in brief: (§1)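 Five-dose NCI-60 run (0.01, 0.1, 1, 10 and 100 µM, as 10-fold dilutions from a DMSO stock made at 400× the top final level). Cells were grown in RPMI 1640 with 5% FBS and 2 mM glutamine and plated for 24 h. They were then exposed for 48 h at 37 °C and 5% CO2. TCA fixation was followed by SRB staining with A515 read-out. Percent growth was taken relative to time-zero and control plates.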

[4] = Growth inhibition of human HCC2998 cells assessed as cell growth at 10^-4 M after 48 hrs by sulforhodamine B assay; details: HCC 2998, 48 h, read-out: Activity
Method in brief: (§2)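 Five-dose screen at NCI. Cells in RPMI 1640 with 5% FBS and 2 mM L-glutamine, seeded at 5000–40,000 cells/well and grown 24 h at 37 °C, 5% CO2 before dosing, with time-zero plates TCA-fixed. Drug diluted from DMSO stock to 0.01, 0.1, 1, 10 and 100 µM final, 48 h. Cells fixed with cold TCA (10% final), stained with 0.4% SRB and read at 515 nm. Percent growth from Tz, control and test absorbances; GI50, TGI and LC50 from dose-response curves.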

PC-3 = experiment: Growth inhibition of human PC3 cells assessed as cell growth at 10^-5 M after 48 hrs by sulforhodamine B assay; details: PC-3, 48 h, read-out: Activity
SK-MEL-2 [5] = experiment: Growth inhibition of human SK-MEL-2 cells assessed as cell growth at 10^-7 M after 48 hrs by sulforhodamine B assay; details: SK-MEL-2, 48 h, read-out: Activity
OVCAR-8 [6] = experiment: Growth inhibition of human OVCAR8 cells assessed as cell growth at 10^-6 M after 48 hrs by sulforhodamine B assay; details: OVCAR-8, 48 h, read-out: Activity
NCI-H460 [7] = experiment: Growth inhibition of human NCI-H460 cells assessed as cell growth at 10^-5 M after 48 hrs by sulforhodamine B assay; details: NCI-H460, 48 h, read-out: Activity
[8] = Growth inhibition of human NCI-ADR-RES cells assessed as cell growth at 10^-5 M after 48 hrs by sulforhodamine B assay; details: read-out: Activity
A498 = experiment: Growth inhibition of human A498 cells assessed as cell growth at 10^-6 M after 48 hrs by sulforhodamine B assay; details: A498, 48 h, read-out: Activity; method in brief: as §1
LOX IMVI = experiment: Growth inhibition of human LOXIMVI cells after 48 hrs by sulforhodamine B assay
Method in brief: (§3)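 Adherent cells in RPMI 1640 with 5% FBS and 2 mM L-glutamine were plated at 5000–40,000 cells/well and grown 24 h. Five concentrations (0.01–100 µM, DMSO stock) were added for 48 h at 37 °C. Cells were fixed with cold TCA (10% final) and stained with SRB, read at 515 nm. GI50 came from log concentration–growth curves against time-zero and control plates.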

CCRF-CEM [9] = experiment: Growth inhibition of human CCRF-CEM cells assessed as cell growth at 10^-4 M after 48 hrs by sulforhodamine B assay; details: read-out: Activity
COLO 205 [10] = experiment: Growth inhibition of human COLO205 cells assessed as cell growth at 10^-8 M after 48 hrs by sulforhodamine B assay; details: COLO 205, 48 h, read-out: Activity; method in brief: as §1
ACHN = experiment: Growth inhibition of human ACHN cells assessed as cell growth at 10^-8 M after 48 hrs by sulforhodamine B assay; details: read-out: Activity; method in brief: as §1
SR = experiment: Growth inhibition of human SR cells after 48 hrs by sulforhodamine B assay; details: for CC50: read-out: LC50 (the source's name)
Method in brief: (§4)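 Leukemia suspension cells in RPMI 1640 with 5% FBS and 2 mM L-glutamine were plated at 5000–40,000 cells/well and grown 24 h. Five concentrations (0.01–100 µM) were given for 48 h at 37 °C. Settled cells were fixed with 80% TCA (16% final) and SRB-stained, read at 515 nm. GI50 came from dose–response curves against time-zero and control plates.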

HL-60(TB) = experiment: Growth inhibition of human HL-60(TB) cells assessed as cell growth at 10^-8 M after 48 hrs by sulforhodamine B assay; details: HL-60, 48 h, read-out: Activity
Method in brief: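 HL-60(TB) suspension cells were treated 48 h at 37 °C within the five-dose series (0.01–100 µM), fixed with 16% final TCA and SRB-stained, read at 515 nm. Percentage growth at each concentration = (Ti−Tz)/(C−Tz)×100, or (Ti−Tz)/Tz×100 when Ti<Tz, with time-zero (Tz) and untreated control (C) plates.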

UACC-257 = experiment: Growth inhibition of human UACC257 cells assessed as cell growth at 10^-4 M after 48 hrs by sulforhodamine B assay; details: UACC-257, 48 h, read-out: Activity
NCI-H460 [11] = experiment: Growth inhibition of human NCI-H460 cells assessed as cell growth at 10^-8 M after 48 hrs by sulforhodamine B assay; details: NCI-H460, 48 h, read-out: Activity
SF-539 = experiment: Growth inhibition of human SF539 cells assessed as cell growth at 10^-8 M after 48 hrs by sulforhodamine B assay; details: SF-539, 48 h, read-out: Activity
CCRF-CEM [12] = experiment: Growth inhibition of human CCRF-CEM cells assessed as cell growth at 10^-6 M after 48 hrs by sulforhodamine B assay; details: read-out: Activity
CCRF-CEM [13] = experiment: Growth inhibition of human CCRF-CEM cells after 48 hrs by sulforhodamine B assay; details: read-out: LC50 (the source's name); method in brief: as §4
[14] = Growth inhibition of human Hs 578T cells assessed as cell growth at 10^-6 M after 48 hrs by sulforhodamine B assay; details: read-out: Activity; method in brief: as §2
SK-MEL-2 [15] = experiment: Growth inhibition of human SK-MEL-2 cells assessed as cell growth at 10^-5 M after 48 hrs by sulforhodamine B assay; details: SK-MEL-2, 48 h, read-out: Activity
CCRF-CEM [16] = experiment: Growth inhibition of human CCRF-CEM cells assessed as cell growth at 10^-5 M after 48 hrs by sulforhodamine B assay; details: read-out: Activity
SK-MEL-5 = experiment: Growth inhibition of human SK-MEL-5 cells after 48 hrs by sulforhodamine B assay; details: SK-MEL-5, 48 h
SF-295 = experiment: Growth inhibition of human SF295 cells after 48 hrs by sulforhodamine B assay; details: SF-295, 48 h; method in brief: as §3
[17] = read-out: LC50 (the source's name)

SMILES	growth at 100 µM (NCI-H522)	growth at 0.1 µM (COLO 205 [3])	growth at 100 µM [4]	growth at 10 µM (PC-3)	growth at 1 µM (OVCAR-8 [6])	growth at 10 µM (NCI-H460 [7])	growth at 10 µM [8]	growth at 1 µM (A498)	growth at 0.01 µM (COLO 205 [10])	growth at 0.01 µM (ACHN)	CC50 (SR)	growth at 0.01 µM (HL-60(TB))	growth at 100 µM (UACC-257)	growth at 0.01 µM (NCI-H460 [11])	growth at 0.01 µM (SF-539)	growth at 1 µM [14]	other results
O=S(=O)(Nc1ccc(Cl)cc1)c1ccc2nc(-c3ccccc3)c(-c3ccccc3)nc2c1	67%	101%	85%	-12%	92%	-18%	14%	65%	101%	102%	> 100 µM	97%	67%	101%	99%	76%	growth at 0.01 µM (CCRF-CEM [1]): 88%; growth at 10 µM (OVCAR-8 [2]): 6%; growth at 1 µM (HCT-15): 87%; growth at 0.1 µM (SK-MEL-2 [5]): 99%; TGI (LOX IMVI): > 100 µM; CC50 (LOX IMVI; [17]): > 100 µM; growth at 100 µM (CCRF-CEM [9]): 64%; growth at 1 µM (CCRF-CEM [12]): 79%; CC50 (CCRF-CEM [13]): > 100 µM; growth at 10 µM (SK-MEL-2 [15]): -56%; growth at 10 µM (CCRF-CEM [16]): -40%
O=S(=O)(Nc1ccccn1)c1ccc2nc(-c3ccccc3)c(-c3ccccc3)nc2c1	31%	98%	64%	-12%	85%	1%	-1%	66%	98%	99%	> 100 µM	98%	53%	104%	96%	65%	GI50 (SR): 1.4 µM; GI50 (SK-MEL-5): 1.46 µM; GI50 (SF-295): 1.87 µM; CC50 (SF-295; [17]): 100 µM
